Calls of active or inactive are those of the source. The rule behind the calls is not given here.
Columns and labels:
[1] = tested on: Rattus norvegicus; experiment: The concentration yielding a half maximal decrease of the DOPA was determined in rat brain hemispheres; inactive at 11 umol/kg; format: functional, organism-based
Method in brief: (§1)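 Reserpine-pretreated (5 mg/kg sc, 18 h) male Sprague-Dawley rats, 200–300 g; compounds in saline given sc. DOPA and 5-HTP in limbic system, striatum and hemispheres measured by HPLC with electrochemical detection. Dose–response curves of 4–6 doses (n = 4) per area, fitted to variable-slope sigmoid on log data to give ED50.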

[2] = species: Rattus norvegicus; experiment: The concentration yielding a half maximal decrease of the DOPA was determined in rat brain striatum. pED50 values in parenthesis; format: functional
[3] = tested on: Rattus norvegicus; experiment: The concentration yielding a half maximal decrease of the 5-HTP was determined in rat brain striatum; inactive at 11 umol/kg; format: functional, organism-based; method in brief: as §1
[4] = tested on: Rattus norvegicus; experiment: The concentration yielding a half maximal decrease of the 5-HTP was determined in rat limbic system; inactive at 11 umol/kg; format: functional, organism-based; method in brief: as §1
[5] = tested on: Rattus norvegicus; experiment: Motor activity was measured by motility testing on injecting the compound subcutaneously into rats at the dose of 0.02 umol/kg (1a) and 3.5 umol/kg (1b)
[6] = tested on: Rattus norvegicus; experiment: The concentration yielding a half maximal decrease of the 5-HTP was determined in rat brain hemispheres; inactive at 11 umol/kg; format: functional, organism-based; method in brief: as §1
[7] = species: Rattus norvegicus; experiment: The concentration yielding a half maximal decrease of the DOPA was determined in rat limbic system. pED50 values in parenthesis; format: functional
[8] = species: Rattus norvegicus; experiment: The concentration yielding a half maximal decrease of the 5-HTP was determined in rat brain hemispheres; format: functional; method in brief: as §1
[9] = species: Rattus norvegicus; experiment: Log concentration to inhibit 5-HTP accumulation was determined in rat limbic system; format: functional; method in brief: as §1
[10] = Half life in plasma after administration of 2 umol/kg dose perorally; format: ADME, organism-based; settings: po
[11] = Maximum concentration in plasma after administration of 2 umol/kg dose intravenously; format: ADME, organism-based; set-up: dose 2 umol/kg, route intravenous; settings: iv
[12] = Time taken to reach maximum concentration after administration of 10 umol/kg dose perorally; format: ADME, organism-based; settings: in vivo, po
Method in brief: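 Male Sprague-Dawley rats, starved 18 h for the oral arm, dosed iv or po. Blood sampled at intervals up to 12 h. Compound measured by GC/mass spectrometry against an internal standard, with a standard curve over 2–1000 pmol/mL in blank blood. tmax read from concentration–time curves, n = 4–6.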

[13] = Maximum concentration in plasma after administration of 10 umol/kg dose perorally; format: ADME, organism-based; set-up: dose 10 umol/kg, route oral; settings: po
Method in brief: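 Male Sprague-Dawley rats starved 18 h, dosed orally. Blood samples over up to 12 h, drug quantified by GC/MS against internal standard (2–1000 pmol/mL standard curve). Cmax read from concentration–time curve; SEM, n = 4–6.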

[14] = species: Rattus norvegicus; experiment: The concentration yielding a half maximal decrease of the 5-HTP was determined in rat limbic system; format: functional; method in brief: as §1
[15] = Area under the curve after intravenous administration at a dose of 2 umol/kg; format: ADME; settings: in vivo
[16] = tested on: Rattus norvegicus; experiment: The concentration yielding a half maximal decrease of the DOPA was determined in rat limbic system; inactive at 3.1 umol/kg; format: functional, organism-based
[17] = species: Rattus norvegicus; experiment: The concentration yielding a half maximal decrease of the 5-HTP was determined in rat brain striatum; format: functional; method in brief: as §1
[18] = tested on: Rattus norvegicus; experiment: The concentration yielding a half maximal decrease of the DOPA was determined in rat brain striatum; inactive at 3.1 umol/kg; format: functional, organism-based
[19] = tested on: Rattus norvegicus; experiment: Ratio of the 5HTP-accumulation decrease in limbic regions of oral to that of sc administration; format: functional, Limbic system
Method in brief: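 Ratio of ED50 for decrease of limbic 5-HTP accumulation after oral versus sc dosing in reserpine-pretreated rats; 5-HTP measured by HPLC with electrochemical detection.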

[20] = tested on: Rattus norvegicus; experiment: The concentration yielding a half maximal decrease of the DOPA was determined in rat brain hemispheres; inactive at 3.1 umol/kg; format: functional, organism-based; method in brief: as §1
[21] = biological target: D(2) dopamine receptor (Rattus norvegicus, UniProt P61169); experiment: Displacement of the radioligand [3H]spiperone from D2 receptor
Method in brief: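 Rat striatal membranes in 50 mM potassium phosphate buffer, incubated with 0.5 nM [3H]spiperone (3 mg tissue) 10 min at 37 °C. Nonspecific binding defined with 10 μM 6,7-ADTN. IC50 converted to Ki by Cheng–Prusoff; 3–7 experiments, each concentration in triplicate.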

[22] = species: Rattus norvegicus; experiment: Log concentration to inhibit 5-HTP accumulation was determined in rat brain hemispheres; format: functional; method in brief: as §1
[23] = Time taken to reach maximum concentration after administration of 2 umol/kg dose intravenously; format: ADME, organism-based; settings: in vivo, iv
[24] = species: Rattus norvegicus; experiment: Log concentration to inhibit 5-HTP accumulation was determined in rat brain striatum; format: functional; method in brief: as §1
[25] = Bioavailability in rats after 5 mg/kg (i.v.) and 40 mg/kg (p.o.) administration; format: ADME, organism-based; settings: rat, in vivo, po
Method in brief: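 Male Sprague-Dawley rats; oral group starved 18 h, compared with iv dosing. Blood sampled up to 12 h, levels by GC/MS. Absolute oral availability F (po/iv) from ratio of AUCs of blood concentration–time curves, po n = 5, iv n = 3.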

Sequence of D(2) dopamine receptor (P61169 whole entry): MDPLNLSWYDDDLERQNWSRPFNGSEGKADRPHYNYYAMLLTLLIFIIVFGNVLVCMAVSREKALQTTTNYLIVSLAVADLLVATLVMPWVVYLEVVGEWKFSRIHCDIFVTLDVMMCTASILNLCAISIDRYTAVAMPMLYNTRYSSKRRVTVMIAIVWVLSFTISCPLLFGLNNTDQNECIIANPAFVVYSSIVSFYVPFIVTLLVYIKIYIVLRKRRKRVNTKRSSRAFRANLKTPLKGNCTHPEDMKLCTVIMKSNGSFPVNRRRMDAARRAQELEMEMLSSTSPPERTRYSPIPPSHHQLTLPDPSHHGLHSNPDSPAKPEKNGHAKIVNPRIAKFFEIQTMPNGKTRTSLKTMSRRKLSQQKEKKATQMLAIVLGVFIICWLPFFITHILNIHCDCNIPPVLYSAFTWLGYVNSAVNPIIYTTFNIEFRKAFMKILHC

Compound: CCCN(CCC)C1CCc2ccc(O)cc2C1 (stereo unspecified)
- ED50 [1]: inactive
- ED50 [2]: 0.03 µmol/kg
- ED50 [3]: inactive
- ED50 [4]: inactive
- Counts/30 min [5]: 170
- ED50 [6]: inactive
- ED50 [7]: 0.027 µmol/kg

Compound: CCCN(CCC)[C@@H]1CCc2ccc3[nH]cc(C=O)c3c2C1
- ED50 [8]: 0.45 µmol/kg
- pED50 [9]: 7.14
- half-life [10]: 1.5 h
- Cmax [11]: 712 nM
- Tmax [12]: 2.5 h
- Cmax [13]: 108 nM
- ED50 [14]: 0.072 µmol/kg
- AUC [15]: 431 pM/kg
- ED50 [16]: inactive
- Counts/30 min [5]: 162
- ED50 [17]: 0.12 µmol/kg
- ED50 [18]: inactive
- ED50 [19]: 15%
- ED50 [20]: inactive
- Ki [21]: 382 nM
- pED50 [22]: 6.34
- Tmax [23]: 2 min
- pED50 [24]: 6.91
- bioavailability [25]: 46%
